From ChEMBL document CHEMBL3785023, “Development and Pharmacological Characterization of Selective Blockers of 2-Arachidonoyl Glycerol Degradation with Efficacy in Rodent Models of Multiple Sclerosis and Pain” (J Med Chem, 2016)
Active and inactive are the calls of the source. The calls are words filed in the database; no cut-off is given here.

How the values were obtained:
[1] = test system: Heart; assay: Cardiotoxicity in Langendorff-perfused Sprague-Dawley rat heart assessed as corrected time duration of action potential at 0.001 uM by ECG analysis (reference value: 155.26 +/- 2.96 milliseconds); format: toxicity, tissue-based
[2] = biological target: T1, Monoglyceride lipase (Rattus norvegicus, UniProt Q8R431); assay: Inhibition of rat MAGL
T1 sequence (Q8R431 whole entry): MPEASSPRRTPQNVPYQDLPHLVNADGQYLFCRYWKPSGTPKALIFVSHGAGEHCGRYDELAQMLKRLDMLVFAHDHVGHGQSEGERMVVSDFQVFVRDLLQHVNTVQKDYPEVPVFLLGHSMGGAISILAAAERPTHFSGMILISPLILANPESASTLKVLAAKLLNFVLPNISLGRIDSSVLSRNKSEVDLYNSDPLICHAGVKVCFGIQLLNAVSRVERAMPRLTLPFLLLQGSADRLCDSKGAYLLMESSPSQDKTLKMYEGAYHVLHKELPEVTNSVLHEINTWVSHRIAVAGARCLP

[3] = test system: Mus musculus; assay: Antinociceptive activity in ip dosed CD-1 mouse assessed as inhibition of formalin-induced pain response compound administered 10 mins before formalin injection measured during early phase; format: functional; details: CD-1, ip, read-out: MED
Procedure, shortened: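 Male CD-1 mice, n = 6 per group, injected with formalin (1.25% in saline, 30 μL) into the dorsal hind paw. Inhibitor (0.1 or 0.3 mg/kg i.p. in 0.5% DMSO/saline) given 10 min before formalin. Where used, AM251 or AM630 (1 mg/kg i.p.) given 10 min before the inhibitor. Time spent lifting, licking, shaking or flinching the injected paw recorded every 5 min over 60 min.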

[4] = test system: Heart; assay: Cardiotoxicity in Langendorff-perfused Sprague-Dawley rat heart assessed as corrected time duration of action potential at 1 uM by ECG analysis (reference value: 155.26 +/- 2.96 milliseconds); format: toxicity, tissue-based
[5] = test system: Mus musculus; assay: Toxicity in CD-1 mouse assessed as 2-AG level in spinal cord at 0.3 mg/kg, ip by LC-MS analysis (reference value: 6.4 +/- 0.4 pmol/g); format: organism-based; details: in vivo
Procedure, shortened: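 Male CD-1 mice received 0.3 mg/kg i.p. in 0.5% DMSO/saline, with formalin (1.25%, 30 µL) injected into the dorsal hind paw. Paw skin or spinal cord was taken at 5 min post-dose. Tissue was homogenized in CHCl3/MeOH/50 mM Tris-HCl (2:1:1) containing d5-2-AG, extracted with chloroform and analysed by LC-MS. n = 4; ANOVA with Bonferroni test.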

[6] = biological target: T2, Monoglyceride lipase (Homo sapiens, UniProt Q99685); assay: Inhibition of recombinant C-terminal His6-tagged human MAGL expressed in Escherichia coli using 2-arachidonoyl-[3H]-glycerol as substrate preincubated for 10 mins followed by substrate addition measured after 20 mins by scintillation counting method
T2 sequence (Q99685 whole entry): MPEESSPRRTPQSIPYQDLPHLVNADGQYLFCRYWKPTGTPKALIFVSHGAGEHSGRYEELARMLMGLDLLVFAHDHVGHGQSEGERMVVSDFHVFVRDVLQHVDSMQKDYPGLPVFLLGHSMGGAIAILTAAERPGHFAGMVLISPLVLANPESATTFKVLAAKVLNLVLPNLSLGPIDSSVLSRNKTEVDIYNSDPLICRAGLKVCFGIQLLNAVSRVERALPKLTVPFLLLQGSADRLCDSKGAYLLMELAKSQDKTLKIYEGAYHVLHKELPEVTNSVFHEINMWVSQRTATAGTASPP
Procedure, shortened: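 Human recombinant MGL (10,000xg cytosolic fraction, 0.05 µg/sample) is pre-incubated with compound for 10 min. It is then incubated 20 min at 37 °C in 50 mM Tris-HCl pH 7.0 with 2-arachidonoyl-[3H]-glycerol diluted with unlabelled 2-AG. The mix is extracted with 2 vol CHCl3/MeOH 1:1, and [3H]-glycerol in the aqueous phase is counted by scintillation. Values are means of three experiments.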

[7] = test system: Salmonella typhimurium; assay: Mutagenicity in Salmonella typhimurium TA100 assessed as increase in number of colonies up to >200 uM by Ames test in presence of S9 fraction; format: toxicity, organism-based; details: salmonella enterica subsp. enterica serovar typhimurium
[8] = biological target: T3, Monoacylglycerol lipase ABHD6 (Rattus norvegicus) (UniProt Q5XI64); assay: Inhibition of ABHD6 in rat brain membranes up to 500 nM preincubated for 20 mins followed by fluorophosphonate-rhodamine addition measured after 30 mins by competitive affinity based proteomic profiling assay; format: cell membranes; details: Membrane
T3 sequence (whole entry): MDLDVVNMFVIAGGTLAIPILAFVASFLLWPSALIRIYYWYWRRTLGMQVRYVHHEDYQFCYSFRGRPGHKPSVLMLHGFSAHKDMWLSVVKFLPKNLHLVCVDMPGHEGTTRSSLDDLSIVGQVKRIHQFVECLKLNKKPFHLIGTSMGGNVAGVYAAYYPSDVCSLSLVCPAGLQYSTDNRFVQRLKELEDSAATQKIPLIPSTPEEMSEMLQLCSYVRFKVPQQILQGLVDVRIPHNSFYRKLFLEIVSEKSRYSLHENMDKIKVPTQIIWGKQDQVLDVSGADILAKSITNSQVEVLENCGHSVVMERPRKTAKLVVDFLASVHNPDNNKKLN
Procedure, shortened: (§1)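 Rat brain membranes (1 mg/mL) preincubated with 1–1000 nM inhibitor or DMSO for 20 min at 37 °C. FP-rhodamine then added and incubated a further 30 min at 37 °C. Samples run on SDS-PAGE and serine hydrolase bands quantified by in-gel fluorescence.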

[9] = biological target: T4, Fatty-acid amide hydrolase 1 (Rattus norvegicus) (UniProt P97612); assay: Inhibition of FAAH in rat brain membranes up to 500 nM preincubated for 20 mins followed by fluorophosphonate-rhodamine addition measured after 30 mins by competitive affinity based proteomic profiling assay; format: cell membranes; details: Membrane; procedure, shortened: as §1
T4 sequence (whole entry): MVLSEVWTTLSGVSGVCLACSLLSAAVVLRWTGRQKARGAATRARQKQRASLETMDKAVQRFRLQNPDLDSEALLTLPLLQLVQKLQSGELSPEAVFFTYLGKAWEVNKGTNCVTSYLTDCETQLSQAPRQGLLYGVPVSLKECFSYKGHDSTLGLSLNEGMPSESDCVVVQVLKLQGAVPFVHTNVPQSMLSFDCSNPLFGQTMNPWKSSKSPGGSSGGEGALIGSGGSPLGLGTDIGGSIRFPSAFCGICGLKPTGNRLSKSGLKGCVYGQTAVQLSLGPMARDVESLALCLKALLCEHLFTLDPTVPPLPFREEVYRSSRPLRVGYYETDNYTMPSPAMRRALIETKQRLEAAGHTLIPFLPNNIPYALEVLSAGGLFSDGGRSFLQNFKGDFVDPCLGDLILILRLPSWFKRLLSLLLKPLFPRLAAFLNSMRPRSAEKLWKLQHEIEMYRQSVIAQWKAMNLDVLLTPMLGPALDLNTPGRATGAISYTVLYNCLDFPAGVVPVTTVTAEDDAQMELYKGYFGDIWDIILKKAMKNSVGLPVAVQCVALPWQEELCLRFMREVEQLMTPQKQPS

| Compound | Time [1] [ms] | IC50 [2] [nM] | minimal effective dose [3] [mg/kg] | Time [4] [ms] | Activity [5] [pmol/g] | IC50 [6] [nM] | Activity [7] | inhibition [8] | inhibition [9] |
| --- | --- | --- | --- | --- | --- | --- | --- | --- | --- |
| O=C1[C@H](c2ccc(F)cc2)[C@@H](c2ccc3c(c2)OCO3)N1C1CCN(C(=O)n2cncn2)CC1 (racemic) [listing 1 of 2 here] | 157.13 | 0.25 | 0.3 | 156.78 | 9.7 | 196 | Non-toxic | – | – |
| O=C1[C@H](c2ccc(F)cc2)[C@@H](c2ccc3c(c2)OCO3)N1C1CCN(C(=O)n2cncn2)CC1 (racemic) [listing 2 of 2 here] | – | – | – | – | – | – | – | inactive | inactive |
